Experimental findings from ChEMBL document CHEMBL1148356, “Synthesis and biological evaluation of 3-heterocyclyl-7,8,9,10-tetrahydro-(7,10-ethano)-1,2,4-triazolo[3,4-a]phthalazines and analogues as subtype-selective inverse agonists for the GABA(A)alpha5 benzodiazepine binding site” (J Med Chem, 2004) are described below.

Assay [1] concerns the target GABA-A receptor; alpha-3/beta-3/gamma-2 (Homo sapiens) (UniProt P18507+P28472+P34903). Description: Percent maximum change in electrophysiological response in Xenopus oocytes expressing alpha-3-beta-3-gamma-2 GABA-A receptor. The conditions noted are these: Oocyte. The class given is functional, cell-based. An outline of the steps: (§1)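 Two-electrode voltage clamp on Xenopus oocytes injected with human GABA-A subunit cDNAs, 24-72 h expression, perfused with modified Barth's medium at pH 7.5, clamped between -40 and -70 mV. The GABA EC20 was titrated against a 3 mM GABA maximum. […] Result is % change of control current, mean ± SE of ≥4 oocytes.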

The target of assay [2] is T1, GABA-A receptor; alpha-3/beta-3/gamma-2 (Homo sapiens, UniProt P18507+P28472+P34903).
T1 sequence (P18507 whole entry): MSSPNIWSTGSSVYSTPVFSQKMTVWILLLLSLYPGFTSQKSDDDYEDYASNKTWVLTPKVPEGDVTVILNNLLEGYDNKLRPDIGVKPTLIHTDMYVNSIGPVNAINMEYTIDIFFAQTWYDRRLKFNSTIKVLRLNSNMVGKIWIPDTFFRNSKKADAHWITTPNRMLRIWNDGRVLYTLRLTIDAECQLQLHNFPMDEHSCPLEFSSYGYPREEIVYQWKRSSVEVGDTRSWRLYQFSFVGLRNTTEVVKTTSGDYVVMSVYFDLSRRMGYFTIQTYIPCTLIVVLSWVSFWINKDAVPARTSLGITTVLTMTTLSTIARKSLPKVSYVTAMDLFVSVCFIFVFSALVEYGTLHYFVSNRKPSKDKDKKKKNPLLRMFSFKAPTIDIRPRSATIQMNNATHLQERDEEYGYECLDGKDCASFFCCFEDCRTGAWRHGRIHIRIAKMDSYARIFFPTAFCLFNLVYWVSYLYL
T1 sequence (P28472 whole entry): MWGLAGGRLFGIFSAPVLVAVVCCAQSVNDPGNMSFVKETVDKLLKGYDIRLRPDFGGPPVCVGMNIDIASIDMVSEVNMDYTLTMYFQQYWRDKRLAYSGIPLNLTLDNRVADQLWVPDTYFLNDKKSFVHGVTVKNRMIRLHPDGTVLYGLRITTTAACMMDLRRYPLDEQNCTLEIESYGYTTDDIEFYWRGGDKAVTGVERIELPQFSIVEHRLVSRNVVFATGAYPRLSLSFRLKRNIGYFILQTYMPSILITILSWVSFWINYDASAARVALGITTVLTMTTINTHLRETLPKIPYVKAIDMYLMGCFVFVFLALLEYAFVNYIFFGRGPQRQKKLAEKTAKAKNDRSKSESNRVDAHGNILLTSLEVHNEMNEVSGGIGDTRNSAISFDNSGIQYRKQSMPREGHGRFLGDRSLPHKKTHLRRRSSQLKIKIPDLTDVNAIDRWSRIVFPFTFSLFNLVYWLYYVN
T1 sequence (P34903 whole entry): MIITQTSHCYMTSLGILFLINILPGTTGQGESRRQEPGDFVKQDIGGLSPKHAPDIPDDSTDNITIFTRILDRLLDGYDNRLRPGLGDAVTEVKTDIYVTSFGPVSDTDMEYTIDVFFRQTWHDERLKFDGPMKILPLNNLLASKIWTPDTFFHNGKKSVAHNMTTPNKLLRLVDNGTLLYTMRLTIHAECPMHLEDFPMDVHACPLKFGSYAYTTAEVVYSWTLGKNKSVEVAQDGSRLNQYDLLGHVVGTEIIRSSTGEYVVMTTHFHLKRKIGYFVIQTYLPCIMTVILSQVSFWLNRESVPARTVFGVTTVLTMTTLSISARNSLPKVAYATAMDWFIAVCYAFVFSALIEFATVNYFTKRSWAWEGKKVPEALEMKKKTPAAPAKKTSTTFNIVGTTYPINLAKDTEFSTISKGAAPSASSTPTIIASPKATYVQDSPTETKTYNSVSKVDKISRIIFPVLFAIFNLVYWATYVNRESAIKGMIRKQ
Description: Binding affinity towards human gamma-aminobutyric-acid A receptor alpha-3-beta-3-gamma-2 using [3H]Ro-151788 expressed in L(tk-) cells. In kind it is cell-based.

Assay [3] addresses GABA-A receptor; alpha-2/beta-3/gamma-2 (Homo sapiens) (UniProt P18507+P28472+P47869). Description: Percent change in electrophysiological response in Xenopus oocytes expressing Alpha2-beta3-gamma2 GABA-A receptor. The class given is functional, cell-based. The conditions noted are these: Oocyte. The gist of the method:
as §1

The target in assay [4] is T2, GABA-A receptor; alpha-1/beta-3/gamma-2 (Homo sapiens, UniProt P14867+P18507+P28472).
T2 sequence (P14867 whole entry): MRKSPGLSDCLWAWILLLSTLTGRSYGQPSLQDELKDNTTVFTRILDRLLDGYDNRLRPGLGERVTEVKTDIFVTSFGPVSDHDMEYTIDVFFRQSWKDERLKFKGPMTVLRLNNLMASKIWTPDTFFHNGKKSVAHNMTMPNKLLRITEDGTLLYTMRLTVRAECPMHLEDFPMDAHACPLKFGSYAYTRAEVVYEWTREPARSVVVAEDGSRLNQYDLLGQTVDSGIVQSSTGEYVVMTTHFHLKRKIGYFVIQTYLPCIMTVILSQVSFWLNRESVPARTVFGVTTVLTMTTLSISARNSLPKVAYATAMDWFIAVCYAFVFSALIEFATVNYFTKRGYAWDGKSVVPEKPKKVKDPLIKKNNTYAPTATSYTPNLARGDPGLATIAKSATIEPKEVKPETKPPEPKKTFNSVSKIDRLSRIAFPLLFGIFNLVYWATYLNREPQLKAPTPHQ
T2 sequence (P18507 whole entry): T1 sequence (P18507 whole entry)
T2 sequence (P28472 whole entry): T1 sequence (P28472 whole entry)
Description: Binding affinity towards human alpha-1-beta-3-gamma-2 GABA-A receptor using [3H]Ro-151788 expressed in L(tk-) cells. In kind it is cell-based.

For assay [5], the target named is GABA-A receptor; alpha-5/beta-3/gamma-2 (Homo sapiens) (UniProt P18507+P28472+P31644). Description: Percent change in electrophysiological response in Xenopus oocytes expressing Alpha-5-beta-3-gamma-2 GABA-A receptor. The class given is functional, cell-based. The settings on record: Oocyte. The gist of the method: as §1
Assay [6] has as its target T3, GABA-A receptor; alpha-5/beta-3/gamma-2 (Homo sapiens, UniProt P18507+P28472+P31644).
T3 sequence (P18507 whole entry): T1 sequence (P18507 whole entry)
T3 sequence (P28472 whole entry): T1 sequence (P28472 whole entry)
T3 sequence (P31644 whole entry): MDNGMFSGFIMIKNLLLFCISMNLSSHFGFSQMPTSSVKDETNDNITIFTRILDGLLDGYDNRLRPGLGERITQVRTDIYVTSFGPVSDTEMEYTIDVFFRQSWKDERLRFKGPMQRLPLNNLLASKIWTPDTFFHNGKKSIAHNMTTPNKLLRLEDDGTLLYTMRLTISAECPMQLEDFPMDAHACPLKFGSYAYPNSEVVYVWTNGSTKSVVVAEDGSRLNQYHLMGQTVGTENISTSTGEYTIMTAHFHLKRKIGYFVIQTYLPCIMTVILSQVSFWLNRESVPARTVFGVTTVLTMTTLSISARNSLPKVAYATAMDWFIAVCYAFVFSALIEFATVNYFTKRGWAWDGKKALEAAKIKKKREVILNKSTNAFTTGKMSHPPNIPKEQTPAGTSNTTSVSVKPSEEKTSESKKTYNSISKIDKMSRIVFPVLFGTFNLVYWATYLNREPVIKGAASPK
Description: Binding affinity towards human alpha-5-beta-3-gamma-2 GABA-A receptor using [3H]Ro-151788 expressed in L(tk-) cells. The class given is cell-based.

pKi: −log10 of the molar value.

For the compound `Cc1cc(-c2nnc3c4ccccc4c(OCc4ccccn4)nn23)no1`, the Efficacy was -17% in assay [1], 15% in assay [3] and -46% in assay [5]. Also, the pKi in assay [2] was 8.85; in assay [4] it was 8.85; in assay [6], 9.10.

Usually pKi stands for the negative decadic logarithm of the Ki, by convention in mol/L. A high value points to a small Ki.
